Assay outcomes: PubChem, several laboratories
Calb FLC = C. albicans growth inhibition with fluconazole, primary screen, CaCi-2 strain, Alamar Blue fluorescence | hit rate 0.57% among 300,000 | C. albicans CaCi-2 (fluconazole-resistant clinical isolate) + fluconazole, 48 h | growth inhibition, % (concentration not given with the values);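 active means growth inhibition above about 58% in most replicates, limit read from the data, passing the limit was not always enough; inconclusive means exactly half the replicates above a set limit; inactive means most replicates below a set limit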;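 further: all wells also contain fluconazole at 8 µg/ml as a sub-toxic cotreatment; 0% = median of DMSO wells and 100% = median of geldanamycin control wells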
Mdm2 MdmX PPI = inhibitors of human Mdm2-MdmX association, primary screen, cell-based, luminescence, split luciferase, SaOS-2, uHTS; Protein Mdm4 (Homo sapiens) + E3 ubiquitin-protein ligase Mdm2 (Homo sapiens), …; inhibition, % at 8 µM; SaOS-2 split-luciferase Mdm2/MdmX complementation; AID 485346, 2010; hit rate 3% among 330,000;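 active means inhibition of at least 50% at 8 µM in the primary screen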
Target sequence (O15151 whole entry, looked up): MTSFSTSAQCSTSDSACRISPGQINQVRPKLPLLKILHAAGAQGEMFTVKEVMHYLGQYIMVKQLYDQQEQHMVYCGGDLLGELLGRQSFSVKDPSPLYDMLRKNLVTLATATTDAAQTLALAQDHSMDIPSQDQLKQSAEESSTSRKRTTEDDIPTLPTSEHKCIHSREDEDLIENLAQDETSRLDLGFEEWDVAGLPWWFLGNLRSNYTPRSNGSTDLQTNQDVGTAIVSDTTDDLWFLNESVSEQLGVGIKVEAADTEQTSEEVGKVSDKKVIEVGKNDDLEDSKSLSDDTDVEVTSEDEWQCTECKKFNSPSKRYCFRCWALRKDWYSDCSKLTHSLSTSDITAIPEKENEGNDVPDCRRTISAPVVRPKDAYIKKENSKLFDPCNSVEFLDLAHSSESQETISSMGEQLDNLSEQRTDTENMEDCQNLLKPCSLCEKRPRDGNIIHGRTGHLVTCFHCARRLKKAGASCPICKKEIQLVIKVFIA
Target sequence (Q00987 whole entry, looked up): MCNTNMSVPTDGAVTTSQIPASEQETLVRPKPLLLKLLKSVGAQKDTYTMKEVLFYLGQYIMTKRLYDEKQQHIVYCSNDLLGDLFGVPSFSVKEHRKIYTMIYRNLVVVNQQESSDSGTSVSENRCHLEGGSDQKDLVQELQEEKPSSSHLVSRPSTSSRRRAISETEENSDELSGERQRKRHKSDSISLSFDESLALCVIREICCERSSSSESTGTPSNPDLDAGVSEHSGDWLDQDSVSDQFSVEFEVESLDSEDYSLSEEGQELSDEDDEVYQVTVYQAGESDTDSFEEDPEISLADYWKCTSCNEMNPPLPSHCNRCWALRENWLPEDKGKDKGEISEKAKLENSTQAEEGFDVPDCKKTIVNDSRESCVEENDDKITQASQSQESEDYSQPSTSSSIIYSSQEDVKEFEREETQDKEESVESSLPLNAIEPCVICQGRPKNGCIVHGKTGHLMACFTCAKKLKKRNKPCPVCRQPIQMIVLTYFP
T cruzi repl = inhibitors of intracellular T. cruzi growth, primary screen, luminescence, NIH3T3 host cells | hit rate 1.4% among 300,000 | inhibition, % (no concentration beside the values) | T. cruzi beta-gal in NIH3T3, 90 h;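 active means mean inhibition across valid replicates above about 55%, limit read from the data; inconclusive means mean below that limit but half or more replicates reach it; inactive means mean below it, under half of replicates reach it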;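 further: signal also drops with host cell toxicity which is not excluded here; 0% = plate median of DMSO wells and 100% = zero luminescence signal; higher percent means less beta-gal luminescence so fewer parasites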
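System: mouse NIH/3T3 fibroblasts infected with β-gal-expressing T. cruzi Tulahuen C4 / Input: NIH/3T3 cells, 5,000 per well / Buffer or medium: Low-serum DMEM with 2% FBS / Probe or stimulus: 5000 reporter trypomastigotes per well / Schedule: ≥90 h infection period, 3 h prior cell attachment / Measured by: GalScreen luminescence, 60 min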
SKKanGAS inh = S. pyogenes SKKanGAS growth inhibitors in kanamycin, primary screen, streptokinase expression inhibitor project, SKKanGAS strain, BacTiter-Glo luminescence | inhibition, % at 7.5 µM | 6 h | hit rate 1.3% among 300,000;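 active means mean replicate score, as percent of positive control median, at least 50; inconclusive means mean below 50 but one replicate at or above 50; inactive means mean and every replicate below 50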;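 further: strain carries kanamycin resistance gene driven by streptokinase promoter and grows in 40 µg/ml kanamycin; loss of luminescence reflects streptokinase promoter inhibition or plain growth inhibition; 0% = median of DMSO wells and 100% = positive control at its reference dose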
Beta apoptosis = inhibitors of cytokine-induced beta cell apoptosis, primary screen, luminescence | INS-1E cytokine-induced death, ATP luminescence, 48 h; percent of positive-control rescue, neutral wells zero | protection from apoptosis, % (test concentration not listed) | hit rate 0.8% among 300,000 | AID 435005, 2010;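 active means Every replicate reaches about 75%, or at least half do and their mean reaches it too, limit read from the data; inconclusive means At least half of replicates reach the limit but their mean does not; inactive means Under half of replicates reach the limit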;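 further: 0% = cytokine-treated negative control wells and 100% = positive control rescue; higher means more ATP so stronger rescue from cytokine killing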
CSC inhib = cancer stem cell viability inhibitors, primary screen, luminescence. hit rate 1.1% among 300,000. AID 2717, 2010. cancer stem cell-like cells viability. inhibition, % at 7.5 µM; in the data active means inhibition above about 75%; inconclusive means no clear call, values can overlap the other calls; tested in HMLE shEcad cells
Mdm2 MdmX conf = Mdm2-MdmX complex disruptors, retested hits, confirmation, luminescence, single concentration; shares compounds with Mdm2 MdmX PPI; Mdm2-MdmX binding, luminescent assay; inhibition, % at 8 µM; hit rate 55% among 10,000; in the data active means inhibition above about 40%
FLuc counter = full-length luciferase signal inhibition, confirmation, counter-screen for Mdm2/MdmX interaction inhibitor project, cell-based, single concentration, SaOS-2; shares compounds with Mdm2 MdmX PPI; SaOS-2 full-length luciferase counterscreen, luminescence; inhibition, % at 8 µM; hit rate 77% among 6,200; AID 504607, 2011;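 active means mean inhibition at 8 µM reaching about 37%, which flags the compound as non-specific, limit read from the data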;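 further: p53-null SaOS-2 cells with luciferase driven by a doxycycline-inducible promoter; compound on cells about two nights before reading with doxycycline added after day one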
* = called active by the depositor; u = inconclusive; x = no result shown. Rows were chosen to be rich in hits. Some 5.7% of all compounds tested hit in one or more screens of this group.

SMILES | Calb FLC | Mdm2 MdmX PPI | T cruzi repl | SKKanGAS inh | Beta apoptosis | CSC inhib | Mdm2 MdmX conf | others
Cc1cc(Cl)c2oc(C(=O)N(C)CCc3cnn(C)c3)c(C)c2c1 | 3 | 1 | 11 | -3 | 3 | 17 | x
COc1ccc(C(C[N+](=O)[O-])c2c(-c3ccccc3)cc3ccccn23)c(OC)c1 (stereo not given) | 1 | 53* | 34 | 1 | 7 | -8 | 38 | FLuc counter=71*
COc1cc(NS(C)(=O)=O)ccc1Nc1c2ccccc2nc2ccccc12 | x | 89* | x | x | 69 | 102* | 73* | FLuc counter=59*
C=CC[C@@H](CC(=O)NCCO)C(=O)NCCOC(=O)[C@@H](CC=C)Cc1ccc(F)cc1 | x | -8 | x | x | -4 | 6 | x
COc1ccc(NC(=O)Cn2nnc(C(=O)NCc3ccccc3)c2N)c(OC)c1 | -15 | 13 | -12 | -3 | 6 | 16 | x
COc1ccc(NS(=O)(=O)c2cc(NC(=O)c3sccc3C)ccc2N2CCOCC2)cc1 | -5 | 57* | -17 | 8 | 7 | 40 | 64* | FLuc counter=64*
CNC(=S)N1CCN(c2nc(-c3ccc(Cl)cc3)cs2)CC1 | -2 | -6 | -6 | -5 | -7 | -7 | x
Cc1c(Cl)cccc1NC(=S)Nc1ccc2[nH]c(=O)[nH]c2c1 | 0 | -2 | -2 | 2 | -2 | 1 | x
CC(=O)Nc1ccc(NC(=O)C(C)OC(=O)CSCc2cccc(Cl)c2)cc1 (stereo not given) | -2 | 6 | -9 | -20 | -1 | -2 | x
COc1ccc(-c2cc(-c3ccccc3)nc(NN)n2)cc1OC | 21 | 2 | -11 | 24 | 5 | 12 | x
COc1ccc(CC(=O)Nc2cccc(-c3nnc(-c4ccc(C)cc4)o3)c2)cc1OC | u | 72* | 16 | 9 | 42 | 34 | 75* | FLuc counter=67*
CCOc1cc(S(=O)(=O)NCCc2ccc(OC)c(OC)c2)c(OCC)cc1-n1cnnn1 | -10 | -2 | 12 | 0 | 1 | -18 | x
CC(NCc1ccc(-c2ccccc2)cc1)C(O)c1ccccc1 (stereo not given) | 1 | 82* | 11 | 4 | 8 | 63 | 63* | FLuc counter=64*
C=CC[C@@H](CC(=O)N(CCO)Cc1ccccc1)C(=O)N[C@H](COC(=O)[C@@H](CC=C)Cc1ccc(F)cc1)Cc1c[nH]c2ccccc12 | x | 88* | x | x | -4 | 22 | 6
COc1ccc(Cl)cc1NC(=O)COC(=O)Cc1cc(OC)c(OC)c(OC)c1 | x | 22 | x | x | 6 | -12 | x
Cc1ccc(-c2nc(N3CCN(C)CC3)c3ccccc3n2)cc1 | 7 | 15 | 29 | -1 | -3 | 7 | x
CCCCn1c(N)c(N(CC(C)C)C(=O)c2oc3c(Cl)cccc3c2C)c(=O)[nH]c1=O | -12 | 6 | 53 | 11 | -5 | x | x
C/C(=N\NC(=O)c1cccc(Br)c1)c1cccc(NC(=O)c2ccc(C)o2)c1 | 1 | -10 | -10 | 16 | -4 | 1 | x
O=c1c2ccccc2sc2ccc(C#CC3(O)CCCCC3)cc12 | 18 | 94* | 11 | 26 | 6 | -6 | 94* | FLuc counter=25
NC(=O)c1nsc(C(=O)N(Cc2ccc(F)cc2)C(C(=O)NCC2CCCO2)c2ccc(O)cc2)c1N (stereo not given) | 3 | 10 | -4 | -2 | x | x | x
COc1ccc(/C=C/C(=O)NC(=S)NNC(=O)c2cccs2)cc1 | 0 | 54* | 11 | 94* | 15 | 12 | 53* | FLuc counter=73*
COc1cc(NC(=O)c2cc3ccccc3cc2OC)ccc1NC(=O)c1cccs1 | -11 | 58* | 34 | 34 | 19 | 3 | 57* | FLuc counter=90*
CCOC(=O)C[C@H]1c2ccc(C(F)(F)F)cc2S(=O)(=O)N1C(C)C | -6 | -12 | -6 | 6 | -7 | x | x
CCn1c(=O)cc(SCC(=O)NCc2ccc(C)cc2)c2ccccc21 | -8 | 32 | 4 | -3 | 3 | 28 | x
CNC(=O)c1cc(Oc2ccc(NC(=O)Nc3ccc(Cl)c(C(F)(F)F)c3)cc2)ccn1 | x | 97* | x | x | x | 124* | 89* | FLuc counter=52*
SMILES | Calb FLC | Mdm2 MdmX PPI | T cruzi repl | SKKanGAS inh | Beta apoptosis | CSC inhib | Mdm2 MdmX conf | others
Oc1c(N=Nc2ccccn2)ccc2ccccc12 | -3 | 91* | 73* | 69* | 96* | 99* | 46* | FLuc counter=46*
CCOc1ccc(N(CC(=O)Nc2ccccc2OCC)S(=O)(=O)c2c(C)noc2C)cc1 | 10 | 65* | 25 | 3 | 41 | 46 | 62* | FLuc counter=90*
COc1cc(C(=O)Nc2ccc3c(c2)nc(C)n3C)cc(OC)c1OC | -5 | 67* | 3 | -14 | 8 | 15 | 43* | FLuc counter=61*
O=C(N/N=C/c1cccc([N+](=O)[O-])c1)C(=O)N1CCCCCC1 | -9 | -3 | -12 | 1 | x | -9 | x
COc1ccc(OCc2cccc(C(=O)NN)c2)cc1 | 11 | -14 | 4 | 0 | -6 | 3 | x
Cc1ccn2c(Nc3ccc4c(c3)OCO4)c(-c3ccccn3)nc2c1 | -23 | 79* | 38 | 97* | 0 | 1 | 69* | FLuc counter=37*
COc1ccc2nc(NC(=O)c3cc(C)oc3C)sc2c1 | -30 | -65 | 31 | 10 | 23 | x | x
CC(C)(C)OC(=O)NCCCC[C@H](NC(=O)c1[nH]cnc1C(=O)Nc1ccc(Cl)cc1)C(=O)OC(C)(C)C | 13 | 56* | 49 | 57* | 32 | 7 | 5
O=C(/C=C/c1ccco1)NC(=S)Nc1nc(-c2ccc3ccccc3c2)cs1 | -3 | 78* | -2 | 6 | 9 | 76* | 45* | FLuc counter=48*
COc1cc(C2CC(=O)N(c3ccc(C)cc3)C(=O)C2)cc(OC)c1OC | -1 | 54* | -5 | -13 | 7 | 50 | 41* | FLuc counter=61*
O=C(CCl)Nc1cccc(S(=O)(=O)N2CCCCCC2)c1 | -48 | 98* | 8 | 7 | -9 | 19 | 44* | FLuc counter=24
COc1cc(/C=C(\C#N)c2[nH]nc(N)c2C#N)cc(OC)c1O | 6 | 65* | 5 | 10 | 12 | 17 | 36
Cc1ccc(S(=O)(=O)CC(=O)Nc2nc(-c3ccccc3)cs2)cc1 | 5 | 3 | -8 | 2 | -4 | 8 | x
CC(C)Cc1ccc(CN2CCCC(NC(=O)c3cnc4ccccn4c3=O)C2)cc1 (stereo not given) | -8 | 60* | 55* | -2 | -7 | -2 | 20
